Assay outcomes from PubChem.
Sampled rows, rich in hits. Any-hit rate of the full collection: about 9.8%.
WT yeast gro inh – growth inhibition of WT yeast, mitochondrial fusion screen; mitochondrial fusion phenotypic screen, WT strain; inhibition, % at 10 µM; 190,000 tested, 2.1% active; AID 1362; in the data active = inhibition above about 58%; tested in S. cerevisiae
Lmaj promast – Leishmania major promastigote growth inhibition | Leishmania major promastigotes, resazurin fluorescence viability | inhibition, % at 10 µM | 200,000 tested, 9% active; in the data active = inhibition above about 50%;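 also: promastigotes grown with compound for 44 hours at 28 °C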
PMI activator – activators of human phosphomannose isomerase | purified human PMI, coupled resazurin fluorescence, 20 min; hits give high values; 1 = vehicle control, 0 substrate-free wells | activation factor at 20 µM | 190,000 tested, 0.005% active | AID 1214;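 active = activation factor of 2 or more at 20 µM, relative to plate controls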
Target sequence (P34949 whole entry, looked up): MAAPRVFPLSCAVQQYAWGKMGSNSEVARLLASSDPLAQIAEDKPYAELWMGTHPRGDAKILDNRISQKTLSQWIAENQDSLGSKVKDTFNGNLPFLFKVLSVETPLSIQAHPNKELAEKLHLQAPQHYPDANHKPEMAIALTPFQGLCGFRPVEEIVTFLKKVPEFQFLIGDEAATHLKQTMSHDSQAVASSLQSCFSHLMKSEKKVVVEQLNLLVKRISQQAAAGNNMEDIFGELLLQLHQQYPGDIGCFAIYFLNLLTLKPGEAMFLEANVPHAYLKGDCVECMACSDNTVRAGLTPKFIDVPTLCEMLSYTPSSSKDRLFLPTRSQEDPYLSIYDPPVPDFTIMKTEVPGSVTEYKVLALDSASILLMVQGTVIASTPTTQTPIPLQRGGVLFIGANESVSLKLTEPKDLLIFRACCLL
Calpain2 inh – inhibitors of pig calpain II. 220,000 tested, 0.37% active. purified calpain II, fluorogenic peptide substrate, 30 min. AID 1236. inhibition, % at 16 µM;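 active = inhibition above about 50%, limit read from the data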
Rad51 HR inh – blocks human Rad51 in homologous recombination; inhibition, % at 10 µM; 200,000 tested, 0.085% active; Q06609; AID 1385; hRad51 DNA strand exchange, fluorescence dequenching;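 active = inhibition above 40% at the single screening dose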;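 also: 0% = DMSO control wells and 100% = blanks with heterologous ssDNA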
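Material: human Rad51–ssDNA filaments; Probe or stimulus: labelled 47-mer dsDNA for strand exchange; Doses: single 10 µM dose; Incubation: 37 °C 15-min filament assembly, 30-min compound preincubation, 15-min exchange; Technique: FRET fluorescence dequenching, excitation 485 nm, emission 520 nm; Measure: Fluorescence-based percent inhibition, control- and blank-normalised; Benchmarks: plate control and blank wells.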
PMI act satM6P – activators of human phosphomannose isomerase at near-saturating mannose 6-phosphate; P34949; coupled PMI enzyme assay, resazurin fluorescence, 20 min; hits give high values; 1 = untreated enzyme, 0 = substrate-free blank; activation factor at 20 µM; 190,000 tested, 0.34% active; AID 1216;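 active = activation factor of 2 or more at 20 µM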
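Test system: human phosphomannose isomerase with PGI, G6PDH, diaphorase coupling enzymes; Amount: PMI at 15 ng/mL final; Reagent: Mannose-6-phosphate 1.0 mM (near-saturating) plus 0.22 mM NADP+; Timing: 20 min, room temperature; Technique: resorufin fluorescence at Ex 544/Em 590 nm; Dosing: 20 µM single dose.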
* = called active by the depositor; i = inactive; nt = no result given.

SMILES	WT yeast gro inh	Lmaj promast	PMI activator	Calpain2 inh	Rad51 HR inh	PMI act satM6P
COc1ccc(-c2cc(C(=O)NCCCn3ccnc3)no2)cc1OC	-8	61*	0.9	-16	-5	1
Cc1nc2ccccc2c(=O)n1/N=C/c1ccc2ccccc2c1O	nt	nt	nt	17	nt	nt
Cc1ccc(NC(=O)CSc2ncc3ccccn23)cc1	-5	-4	0.8	-37	1	1.1
Cc1ccc2c(C)cc(=S)[nH]c2c1	15	-4	1.8	28	-8	2.8*
COc1ccccc1CN1CCNC(=O)C1CC(=O)NC1Cc2ccccc2C1 (stereo not drawn)	5	2	0.9	-26	3	0.9
CCSc1nnc(NC(=O)c2c(-c3ccccc3Cl)noc2C)s1	13	-10	1	26	6	1
C=CCOC(=O)C1=C(C)NC(SCC(=O)N(CC)CC)=C(C#N)C1c1ccco1 (stereo not drawn)	-2	81*	0.8	nt	-11	0.9
CN(CCCN1c2ccccc2CCc2ccccc21)CC(=O)c1ccc(Cl)cc1	nt	nt	nt	nt	-5	nt
COC(=O)c1ccc(-c2ccco2)n1Cc1cccc(C)c1	64*	2	0.9	19	-1	0.9
CCOC(=O)C1(CCCc2ccccc2)CCN(C(=O)CCC2=NNC(=O)CC2)CC1	-2	0	0.9	15	-20	1
O=C(O)c1ccc(N/N=C/c2ccc(F)c(F)c2)cc1	-22	4	1.4	10	-1	1.9
O=C(/C=C/c1ccc(Cl)cc1)Nc1ccc(CN2CCOCC2)cc1	27	82*	0.9	20	3	1
CC1(C)CC(=O)C=C(c2cccnc2)C1	nt	nt	nt	nt	11	nt
Cc1c(C(=O)Nc2ccc(F)cc2)oc2ccc(S(=O)(=O)N3CCC4(CC3)OCCO4)cc12	22	33	0.9	-58	-8	0.9
N#Cc1ccccc1OCC(=O)C1CC1	nt	nt	nt	16	13	nt
Cc1ccc2nc(Cl)c(C3CC(c4cccs4)=NN3C(=O)CCCC(=O)O)cc2c1 (stereo not drawn)	5	57*	1.1	-106	-5	1
COc1ccccc1C1C(C(C)=O)=C(C)N=c2s/c(=C\c3cc(OC)c(OC)c(OC)c3)c(=O)n21 (stereo not drawn)	19	55*	0.9	-29	0	1
Cc1cc(C)c(Cn2cnc3ccccc32)c(C)c1	28	33	1.1	-7	-2	1
CC(C(=O)Nc1cccc(Br)c1)c1ccc([N+](=O)[O-])cc1 (stereo not drawn)	8	51*	0.8	9	nt	0.9
Fc1ccccc1CSc1nc2ccccc2[nH]1	38	91*	0.8	-26	nt	0.8
Cc1ccc2c(c1)c1c3n2CCCN(Cc2ccccc2)C3CCC1 (stereo not drawn)	81*	25	0.9	0	2	0.9
CCN1CCN(Cc2ccc(OCc3ccccc3)c(OC)c2)CC1	-2	65*	1	-20	-5	1.1
O=c1[nH]cnc(O)c1C(c1ccc2c(c1)OCO2)c1c(O)nc[nH]c1=O	-7	-6	1.1	-34	2	1
COc1cccc2sc(N(CCN(C)C)C(=O)/C=C/c3cccs3)nc12	16	7	1.2	-35	5	1.2
CC1CC1C(=O)Nc1nc(-c2ccccn2)cs1 (stereo not drawn)	-21	100*	0.7	5	0	0.9
O=C(Cc1c(Cl)cccc1Cl)OCC(=O)N1CCN(C(=O)c2ccco2)CC1	-19	-4	1.1	9	10	1.1
CC(C)c1ccc(NS(=O)(=O)c2ccc(Cl)nc2)cc1	25	-1	0.8	-9	-2	0.9
Clc1ccc(Cn2ncc3c(N4CCCC4)ncnc32)cc1	9	3	0.9	18	8	1
Cc1ccc(Cn2c(=N)n(CC(O)COc3ccccc3)c3ccccc32)cc1 (stereo not drawn)	33	101*	1	8	-6	1.1
CSc1ccc(/C=N/N2CCN(C)CC2)cc1	-1	2	1.1	2	0	1
